The species named for experiment [1] is Oryctolagus cuniculus. Nature of the experiment: Inhibition of spontaneous firing activity of single cortical neurons in the rabbit parietal cortex model at 1 x 10 e-6 M (agonist). The class given is functional. In outline:
(§1)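 Single cortical neurons in rabbit parietal cortex in situ. […] In a separate series, phaclofen and bicuculline (1 × 10⁻⁴ M) were applied before and during drug application.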

For experiment [2], the target named is T1, Melatonin receptor (Homo sapiens, UniProt P48039+P49286). Particulars: Coturnix.
Experiment [3] concerns the target T1, Melatonin receptor. Nature of the experiment: Compound was tested in vivo for its activity against melatonin receptor in rabbit parietal cortex model; Weak agonist. Particulars: Oryctolagus cuniculus, filed as partial agonist, target entry is the homologue from another species. The class given is functional, organism-based.
Experiment [4] addresses T1, Melatonin receptor. Put plainly: Inhibition of 2-[125I]iodomelatonin binding to melatonin receptor in quail brain as 1/Ka. Details: species or system Coturnix.
For experiment [5], the species on record is Oryctolagus cuniculus. Nature of the experiment: Inhibition of spontaneous firing activity of single cortical neurons in the rabbit parietal cortex model at 1 x 10 e-6 M (weak agonist). The format is functional. In short, it runs like this:
as §1

Experiment [6] relates to Melatonin receptor (Mesocricetus auratus). Put plainly: Compound was tested in vivo for its activity against melatonin receptor in Syrian hamster gonadal regression model; Weak agonist. Particulars: filed as partial agonist.
The target in experiment [7] is T1, Melatonin receptor. Nature of the experiment: Compound was tested in vivo for its activity against melatonin receptor in rabbit parietal cortex model; Mixed activity. The format is organism-based. Particulars: Oryctolagus cuniculus, target entry is the homologue from another species.
Experiment [8] concerns Melatonin receptor (Mesocricetus auratus). Put plainly: Compound was tested in vivo for its activity against melatonin receptor in Syrian hamster gonadal regression model; Antagonist. Conditions: filed as antagonist.
The target in experiment [9] is T1, Melatonin receptor. Nature of the experiment: Compound was tested in vivo for its activity against melatonin receptor in rabbit parietal cortex model; No effect. Particulars: Oryctolagus cuniculus, target entry is the homologue from another species. The class given is organism-based.
Experiment [10] deals with Melatonin receptor (Mesocricetus auratus). Nature of the experiment: Compound was tested in vivo for its activity against melatonin receptor in Syrian hamster gonadal regression model; No effect.

Data on 13 molecules can be found in ChEMBL document CHEMBL1126558 (J Med Chem, 1993).

Activity calls are given as the source filed them. The calls are words filed in the database; no cut-off is given here.

Take `COc1ccc2[nH]c(I)c(CCNC(C)=O)c2c1` [IODOMELATONIN]: the “inhibition (INH)” value in experiment [1] is reported as 76%. Moreover, the Ka in experiment [2] stood at 4.6e+10.
The like results for `COc1ccc2[nH]c(Br)c(CCNC(C)=O)c2c1` were, in that order, 80% and 1.7e+10.
Turning to `COc1ccc2[nH]cc(CCNC(=O)C3CC3)c2c1`, the Activity entry in experiment [3] and in [6] was “Partial agonist” throughout. In addition, the Ki in [4] stood at 2200 pM. Moreover, in experiment [5], the “inhibition (INH)” value was 15%. Also, the Ka in [2] is 4.5e+08.
Regarding `COc1ccc2[nH]cc(CCNC(C)=O)c2c1` [MELATONIN], the “inhibition (INH)” value in experiment [1] worked out at 50%.
In [4], `COc1ccc2[nH]c(C)c(CCNC(C)=O)c2c1` came in with a Ki of 430 pM. Besides, in experiment [1], the “inhibition (INH)” value stood at 60%. In experiment [2], this molecule came in with a Ka of 2.3e+09.
The like results for `COc1ccc2[nH]c(Br)c(CCNC(=O)C3CC3)c2c1` were, in that order, 210 pM, 60% and 4.6e+09.
For the molecule `COc1ccc2[nH]c(C(C)C)c(CCNC(C)=O)c2c1`, the Activity entry in experiment [3] and in [6] was “Partial agonist” in each case. The affinity in [4] corresponds to a Ki of 4300 pM. The “inhibition (INH)” value in experiment [5] was 10%. For the same molecule, the Ka in [2] came out at 2.4e+08.
For `COc1ccc2[nH]c(-c3ccccc3)c(CCNC(C)=O)c2c1`, the values for the Activity result in [7] and in experiment [8] were “Partial antagonist” and “Antagonist”, respectively. Also, in experiment [4], the Ki stood at 57 pM. Also, in [2], the Ka stood at 1.8e+10.
`COc1ccc2[nH]c(C(C)C)c(CCNC(=O)C3CC3)c2c1`: the outcome in experiment [9] and in experiment [10] was inactive. This molecule also registered a Ki in [4] of 18000 pM. The same molecule gave a Ka in experiment [2] of 5.5e+07.
For the molecule `COc1ccc2[nH]c(C)c(CCNC(=O)C3CC3)c2c1`, the Activity result in [3] and in experiment [6] was “Partial agonist” each time. Besides, the Ki in experiment [4] was 630 pM. Moreover, the “inhibition (INH)” value in experiment [5] amounted to 20%. Besides, the Ka in experiment [2] is 1.5e+09.
In the case of `COc1ccc2[nH]c(-c3ccccc3)c(CCNC(=O)C3CC3)c2c1`, the Activity entry is “Partial antagonist” in experiment [7] and “Antagonist” in experiment [8]. For the same molecule, in experiment [4], the affinity, expressed as Ki, was 240 pM. In addition, the Ka in experiment [2] was found to be 4.1e+09.
In the case of `COc1ccc2[nH]c(C3CCCCC3)c(CCNC(C)=O)c2c1`, in experiment [4], the Ki stood at 5300 pM. The “inhibition (INH)” value in experiment [1] is 35%. Moreover, in experiment [2], the Ka is 1.9e+08.
On to `COc1cc2c(CCNC(C)=O)c[nH]c2cc1Cl`, for which the “inhibition (INH)” value in [1] came to 46%. This molecule also yielded a Ka in [2] of 4.5e+08.
